We go through seven molecules from ChEMBL document CHEMBL5329167, “Design, synthesis and evaluation of halogenated phenazine antibacterial prodrugs targeting nitroreductase enzymes for activation” (RSC Med Chem, 2023).

Values after ≈ are worked out from the molar mass of the structure shown. Active and inactive are the calls of the source. No cut-off for these calls is given here. Some results are limits rather than exact numbers.

A short description of data set [1]: Cytotoxicity against HEK293 cells incubated for 48 hrs by MTT assay. Particulars: human. The class given is toxicity, cell-based. Put shortly: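 HEK-293 cells (10⁴/well) in DMEM with 10% FBS, penicillin/streptomycin, settled overnight at 37 °C, 5% CO₂. Medium replaced with compound at 0.10–100 µM (2-fold steps); DMSO as negative control. After 48 h at 37 °C, MTT (5 mg/mL stock) added for 3 h. Formazan dissolved in DMSO, OD read at 570 nm. Eight replicates per treatment.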

The test system of the next data set is Streptococcus pneumoniae. The experiment in a line: Antibacterial activity against Streptococcus pneumoniae 6303 assessed as bacterial growth inhibition incubated for 16 hrs by CLSI based broth microdilution method. The data set is classed as functional. The procedure, abridged:
(§1)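 CLSI broth microdilution in LB: eleven 2-fold serial dilutions, 0.10–100 µM. DMSO vehicle/negative control diluted from 0.5% v/v. Wells seeded with ~10⁵ cells from log-phase culture (OD₆₀₀ 0.6–0.8), held 16 h at 37 °C. MIC taken as the lowest concentration preventing growth by OD₆₀₀ turbidity. Minimum three independent experiments.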

The test system of data set [2] is Staphylococcus epidermidis. The experiment in a line: Antibacterial activity against Staphylococcus epidermidis 12228 assessed as bacterial growth inhibition incubated for 16 hrs by CLSI based broth microdilution method. The class given is functional. The procedure, abridged: as §1
Data set [3] relates to Staphylococcus aureus. The experiment in a line: Antibacterial activity against methicillin-resistant Staphylococcus aureus BAA-1707 assessed as bacterial growth inhibition incubated for 16 hrs by CLSI based broth microdilution method. The class given is functional. Put shortly: (§2)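 Broth microdilution per CLSI in LB, eleven two-fold serial dilutions spanning 0.10 to 100 µM. Inoculum ~10⁵ cells/well from fresh log-phase culture (OD₆₀₀ 0.6–0.8). MIC taken as lowest concentration preventing growth after 16 h at 37 °C, read by OD₆₀₀ turbidity. DMSO vehicle control, top 0.5% v/v. At least three independent experiments.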

Data set [4] in a line: Hemolytic activity against red blood cells (unknown origin) at 200 uM. The settings on record: read-out: Activity. The data set is classed as toxicity, cell-based, Erythrocyte.
A short description of data set [5]: Metal chelating activity assessed as formation of phenazine-iron complex measured for 1 to 60 mins by UV-vis spectroscopy. The settings on record: time 1-60 min. Put shortly:
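Compound from a 10 mM DMSO stock diluted in DMSO in a cuvette, alone or with ammonium iron(II) sulfate hexahydrate (10 mM aqueous stock). Spectra of the compound-only cuvette and the iron-containing cuvette are compared by UV-vis spectrometry to judge phenazine–iron(II) complex formation.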

The next data set deals with Enterococcus. The experiment in a line: Antibacterial activity against vancomycin-resistant Enterococcus 700221 assessed as bacterial growth inhibition incubated for 16 hrs by CLSI based broth microdilution method. The data set is classed as functional. Put shortly: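 Growth scored by OD₆₀₀ turbidity after 16 h at 37 °C; MIC is the lowest concentration preventing growth. DMSO vehicle control up to 0.5% v/v. Three or more independent experiments.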

For data set [6], the system named is Staphylococcus aureus. The data set is described as follows: Antibacterial activity against methicillin-resistant Staphylococcus aureus BAA-44 assessed as bacterial growth inhibition incubated for 16 hrs by CLSI based broth microdilution method. The class given is functional. The procedure, abridged: as §2
In data set [7] the test system is Staphylococcus epidermidis. The data set is described as follows: Antibacterial activity against methicillin-resistant Staphylococcus epidermidis 35984 assessed as bacterial growth inhibition incubated for 16 hrs by CLSI based broth microdilution method. The class given is functional. Put shortly: as §2
For data set [8], the system named is Staphylococcus aureus. The experiment in a line: Antibacterial activity against methicillin-resistant Staphylococcus aureus 1707 assessed as zone of inhibition at 10 mM incubated for 16 hrs by agar diffusion assay. The data set is classed as functional. The procedure, abridged: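 Modified Kirby-Bauer disk diffusion. 100 µL MRSA 1707 inoculum (OD₆₀₀ 0.7, ~10⁸ CFU) spread on LB agar and left 30 min. 10 µL of 10 mM DMSO compound solution then pipetted onto the plate. Incubation 16 h at 37 °C; zone of inhibition area (cm²) measured. Three independent experiments.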

Data set [9] deals with Staphylococcus aureus. The experiment in a line: Antibacterial activity against methicillin-resistant Staphylococcus aureus 1707 assessed as bacterial growth inhibition incubated for 16 hrs by CLSI based broth microdilution method. The class given is functional. Put shortly:
as §2

The subject of a further data set is Enterococcus faecalis. The experiment in a line: Antibacterial activity against Enterococcus faecalis OG1RF assessed as bacterial growth inhibition incubated for 16 hrs by CLSI based broth microdilution method. The data set is classed as functional. Put shortly: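 Broth microdilution per CLSI in brain-heart infusion: eleven 2-fold dilutions spanning 0.10–100 µM, with DMSO vehicle/negative control topping at 0.5% v/v. Inoculum ~10⁵ cells/well from log-phase culture (OD₆₀₀ 0.6–0.8). 37 °C, 16 h. MIC is the lowest concentration preventing growth, read as OD₆₀₀ turbidity. At least three independent experiments.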

Data set [10] relates to Staphylococcus epidermidis. The data set is described as follows: Antibacterial activity against Staphylococcus epidermidis clinical isolate CL-1 assessed as bacterial growth inhibition incubated for 16 hrs by CLSI based broth microdilution method. The data set is classed as functional.
Data set [11] deals with Staphylococcus aureus. The experiment in a line: Antibacterial activity against Staphylococcus aureus clinical isolate 138 assessed as bacterial growth inhibition incubated for 16 hrs by CLSI based broth microdilution method. The data set is classed as functional.
Data set [12] relates to Staphylococcus aureus. The experiment in a line: Antibacterial activity against Staphylococcus aureus clinical isolate 156 assessed as bacterial growth inhibition incubated for 16 hrs by CLSI based broth microdilution method. The class given is functional.
Data set [13] relates to Staphylococcus aureus. The data set is described as follows: Antibacterial activity against methicillin-resistant Staphylococcus aureus clinical isolate 2 assessed as bacterial growth inhibition incubated for 16 hrs by CLSI based broth microdilution method. The class given is functional.
The subject of data set [14] is Staphylococcus aureus. The experiment in a line: Antibacterial activity against methicillin-resistant Staphylococcus aureus clinical isolate 1 assessed as bacterial growth inhibition incubated for 16 hrs by CLSI based broth microdilution method. The data set is classed as functional.
Data set [15] relates to Staphylococcus aureus. The data set is described as follows: Antibacterial activity against Staphylococcus aureus clinical isolate 129 assessed as bacterial growth inhibition incubated for 16 hrs by CLSI based broth microdilution method. The data set is classed as functional.
The test system of data set [16] is Staphylococcus aureus. The experiment in a line: Antibacterial activity against Staphylococcus aureus clinical isolate 147 assessed as bacterial growth inhibition incubated for 16 hrs by CLSI based broth microdilution method. The class given is functional.

In data set [1], `O=[N+]([O-])c1ccc(CS(=O)(=O)Oc2c(Br)cc(Br)c3nc4cc(Cl)ccc4nc23)cc1` had a 50% cytotoxic concentration (CC50) at 48 h of 6.4 µM. The minimal inhibitory concentration (MIC) came to 0.15 µM (≈ 0.0881 µg/mL) in the data set with Streptococcus pneumoniae; 0.15 µM (≈ 0.0881 µg/mL) in [2]; 0.1 µM (≈ 0.0588 µg/mL) in the data set with Staphylococcus aureus [3]; 0.59 µM (≈ 0.347 µg/mL) in the data set with Enterococcus; 0.15 µM (≈ 0.0881 µg/mL) in the data set on Staphylococcus aureus [6]; 0.39 µM (≈ 0.229 µg/mL) in [7]. Besides, the MIC with Staphylococcus aureus [9] came out at 0.1 µM (≈ 0.0588 µg/mL); in the data set with Enterococcus faecalis it was 4.69 µM (≈ 2.76 µg/mL). In [4], the hemolysis at 200 µM is below 1%. For the same molecule, the outcome in data set [5] was inactive. The “diameter of the inhibition zone (DIZ)” value in the data set on Staphylococcus aureus [8] was determined as 0.66 cm2.

Turning to `Oc1c(Br)cc(Br)c2nc3cc(Cl)ccc3nc12`, the minimum inhibitory concentration (MIC) is 0.3 µM (≈ 0.117 µg/mL) in the data set on Streptococcus pneumoniae; 0.3 µM (≈ 0.117 µg/mL) in data set [2]; 0.075 µM (≈ 0.0291 µg/mL) in the data set with Staphylococcus aureus [3]; 0.15 µM (≈ 0.0583 µg/mL) in the data set with Staphylococcus aureus [6]; 0.1 µM (≈ 0.0388 µg/mL) with Staphylococcus aureus [9]. Moreover, in [4], the hemolysis at 200 µM is below 1%. In addition, the result in data set [5] was Active. For the same molecule, in the data set on Staphylococcus aureus [8], the “diameter of the inhibition zone (DIZ)” value is 1.7 cm2.

Consider `CN(C)[C@@H]1C(O)=C(C(N)=O)C(=O)[C@@]2(O)C(O)=C3C(=O)c4c(O)cccc4[C@@](C)(O)[C@H]3C[C@@H]12` [TETRACYCLINE], for which the minimal inhibitory concentration (MIC) in data set [10] stood at 25 µM (≈ 11.1 µg/mL); in the data set with Staphylococcus aureus [11], 0.15 µM (≈ 0.0667 µg/mL); in the data set with Staphylococcus aureus [12], 0.15 µM (≈ 0.0667 µg/mL); in the data set with Staphylococcus aureus [13] it was 0.1 µM (≈ 0.0444 µg/mL); with Staphylococcus aureus [14] it was 0.1 µM (≈ 0.0444 µg/mL); in the data set with Staphylococcus aureus [15], 0.1 µM (≈ 0.0444 µg/mL). For the same molecule, in the data set with Staphylococcus aureus [16], the MIC came out at 0.1 µM (≈ 0.0444 µg/mL).

Turning to `Oc1c(Br)cc(Br)c2nc3c(C(F)(F)F)cc(C(F)(F)F)cc3nc12`, the minimum inhibitory concentration (MIC) in the data set on Streptococcus pneumoniae is 0.1 µM (≈ 0.049 µg/mL); in data set [2] it was 0.1 µM (≈ 0.049 µg/mL); in the data set with Staphylococcus aureus [3] it was 0.15 µM (≈ 0.0735 µg/mL); in the data set with Enterococcus, 0.2 µM (≈ 0.098 µg/mL); in the data set on Staphylococcus aureus [6] it was 0.15 µM (≈ 0.0735 µg/mL); in data set [7] it was 0.05 µM (≈ 0.0245 µg/mL). Further, the MIC with Staphylococcus aureus [9] and in the data set on Enterococcus faecalis was 0.1 µM (≈ 0.049 µg/mL) throughout. In addition, in [4], the hemolysis at 200 µM stood at 16.7%. Further, the result in data set [5] was Active. The “diameter of the inhibition zone (DIZ)” value in the data set with Staphylococcus aureus [8] is recorded as 4.58 cm2.

As for `Cc1cccc2nc3c(OS(=O)(=O)Cc4ccccc4)c(Br)c(Cl)c(Br)c3nc12`, the MIC (in [10]; in the data set with Staphylococcus aureus [11]; in the data set on Staphylococcus aureus [12]; with Streptococcus pneumoniae; in [2]; with Staphylococcus aureus [3]) was above 100 µM each time. Also, the MIC (with Enterococcus; with Staphylococcus aureus [15]; in the data set with Staphylococcus aureus [6]; in data set [7]; with Staphylococcus aureus [9]; with Staphylococcus aureus [16]) was above 100 µM in each case. Further, the MIC in the data set with Enterococcus faecalis was above 100 µM. Further, the midpoint of cytotoxicity in data set [1], the CC50 at 48 h, lay at 49.6 µM. In addition, the result in data set [5] was inactive. Besides, the “diameter of the inhibition zone (DIZ)” value in the data set on Staphylococcus aureus [8] came out at 0 cm2.

In the case of `O=S(=O)(Cc1ccccc1)Oc1c(Br)cc(Br)c2nc3ccccc3nc12`, the MIC (in data set [10]; in the data set on Staphylococcus aureus [11]; with Staphylococcus aureus [12]; with Streptococcus pneumoniae; in data set [2]; in the data set on Staphylococcus aureus [3]) was above 100 µM each time. Also, the minimal inhibitory concentration (MIC) (in the data set on Enterococcus; with Staphylococcus aureus [15]; in the data set on Staphylococcus aureus [6]; in [7]; in the data set on Staphylococcus aureus [9]; in the data set on Staphylococcus aureus [16]) was above 100 µM each time. Also, the MIC in the data set on Enterococcus faecalis was above 100 µM. In data set [1], this molecule had a 50% cytotoxic concentration (CC50) at 48 h above 100 µM. In data set [5], the outcome was inactive. Further, the “diameter of the inhibition zone (DIZ)” value in the data set with Staphylococcus aureus [8] is reported as 0 cm2.

As to `COc1cccc(OC)c1C(=O)N[C@@H]1C(=O)N2[C@@H]1SC(C)(C)[C@@H]2C(=O)O` [METHICILLIN], the MIC in [10] was 12.5 µM (≈ 4.76 µg/mL); in the data set with Staphylococcus aureus [11] it was 37.5 µM (≈ 14.3 µg/mL); with Staphylococcus aureus [12], 25 µM (≈ 9.51 µg/mL); with Staphylococcus aureus [13], above 100 µM; with Staphylococcus aureus [14], 37.5 µM (≈ 14.3 µg/mL); in the data set with Staphylococcus aureus [15] it was 37.5 µM (≈ 14.3 µg/mL). Besides, in the data set on Staphylococcus aureus [16], the MIC is 6.25 µM (≈ 2.38 µg/mL).
